High-throughput results (PubChem BioAssay)
Only some compounds are listed: those with a hit (about 1.9% of all), similar ones and a draw of the others.
SENP1 inh: SENP1 (human) catalytic domain inhibition. AID 624204. Q9P0U3. inhibition, % at 10 µM. recombinant SENP1 catalytic domain, CyPet-SUMO1-YPet FRET cleavage. hit rate 0.21% among 360,000;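 active = inhibition at least 30% at 10 µM, raw YFP signal under a set limit, fluorescence ratio 0.5 to 1.5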;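 also: 0% = enzyme with DMSO and 100% = no enzyme wells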
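Assay system – human recombinant His6-tagged SENP1 catalytic domain enzyme · Input – SENP1 enzyme, 20 pM final · Buffer or medium – Tris pH 8 buffer plus EDTA, NaCl, BME, BSA, NP40, catalase · Schedule – 50 min reaction at room temperature · Technique – FRET read of cyan and yellow fluorescence · Control set – no-enzyme wells low, DMSO-plus-enzyme wells high control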
FAS-TE inh: FAS thioesterase (human) inhibition; P49327; recombinant FAS-TE, OMFH fluorogenic substrate, fluorescence endpoint; inhibition, % at 15 µM; hit rate 0.67% among 360,000;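 active = compounds whose normalised, plate-corrected inhibition of enzyme fluorescence in the single-dose primary screen is 50% or more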;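 also: 0% = DMSO with enzyme and 100% = substrate without enzyme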
ADAM10 inh: inhibits human ADAM10 | recombinant ADAM10, EDANS/DABCYL FRET peptide cleavage, 3 h | inhibition, % at 7 µM | hit rate 0.62% among 370,000 | AID 720582;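 active = inhibition above a per-campaign cutoff equal to the mean of compounds falling between control-based bounds plus 3 SD, cut at about 20% in these data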;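 also: 0% = DMSO wells while the 100% control is not disclosed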
Target sequence (O14672 214-748 limits assumed): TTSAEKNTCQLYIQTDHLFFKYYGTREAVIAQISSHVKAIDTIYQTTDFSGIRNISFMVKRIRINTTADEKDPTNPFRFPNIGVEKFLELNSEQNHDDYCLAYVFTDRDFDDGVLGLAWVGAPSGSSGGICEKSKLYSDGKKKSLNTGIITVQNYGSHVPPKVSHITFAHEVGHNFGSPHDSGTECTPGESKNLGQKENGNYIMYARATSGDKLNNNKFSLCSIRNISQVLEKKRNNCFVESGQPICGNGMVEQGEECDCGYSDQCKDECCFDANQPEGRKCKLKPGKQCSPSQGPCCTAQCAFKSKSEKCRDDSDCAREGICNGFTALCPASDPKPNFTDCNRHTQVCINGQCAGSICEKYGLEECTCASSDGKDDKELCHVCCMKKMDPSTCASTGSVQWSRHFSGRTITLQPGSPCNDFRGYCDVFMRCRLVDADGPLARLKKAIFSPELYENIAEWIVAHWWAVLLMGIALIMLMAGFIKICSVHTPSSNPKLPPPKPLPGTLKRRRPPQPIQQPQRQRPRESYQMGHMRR
ADAM17 inh: inhibitors of human ADAM17. recombinant ADAM17, EDANS/DABCYL FRET peptide cleavage. hit rate 0.83% among 370,000. inhibition, % at 6.95 µM. P78536;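 active = inhibition above the mean of compounds lying between control limits plus 3 SD, set per campaign, cut at about 8.5% in these data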;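 also: 0% = DMSO-only wells as the low control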
ADAM10 counter: counter-screen for ADAM17 exosite inhibitors: inhibitors of human ADAM10; hit rate 47% among 2,900; inhibition, % at 6.95 µM; shares compounds with ADAM17 inh; recombinant ADAM10, EDANS/DABCYL FRET peptide cleavage, 3 h;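 active = mean inhibition over the triplicate runs exceeds the activity threshold set in the earlier primary screen, cut at about 20% in these data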;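 also: 0% = DMSO wells and 100% = marimastat wells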
ADAM17 confirm: confirmation of inhibitors of human ADAM17. shares compounds with ADAM17 inh. recombinant ADAM17, EDANS/DABCYL QFRET peptide cleavage. inhibition, % at 6.95 µM. hit rate 65% among 2,900. AID 743257;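 active = mean inhibition across replicates above the hit cutoff set in the primary screen, cut at about 8.5% in these data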;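 also: 0% = DMSO wells and 100% = marimastat wells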
* hit, by the source's call; . = no result shown.

SMILES	SENP1 inh	FAS-TE inh	ADAM10 inh	ADAM17 inh	ADAM10 counter	ADAM17 confirm
COC(=O)c1ccc(S(=O)(=O)N2CCC(NC(=O)Cc3ccccc3)CC2)cc1	.	.	-1	1	.	.
O=C(NC(=S)Nc1ccc(Cc2ccncc2)cc1)c1ccccc1F	3	7	9	12*	2	2
CC(C)(C)c1ccc(-c2nnc(SCC3CCCCO3)n2-c2ccc(Cl)cc2)cc1 (configuration not stated)	.	.	-1	0	.	.
COc1c(C(O)CC(C)C)ccc2c1C(=O)OCc1cc(C)cc(O)c1O2 (configuration not stated)	-3	17	-3	1	.	.
COc1ccc(Oc2cn[nH]c2-c2ccc(O)cc2O)cc1	-3	-206	11	7	.	.
O=C(NCc1ccco1)c1ccc(S(=O)(=O)N2CCCc3ccccc32)cc1	1	17	15	10*	11	3
COc1cccc(C(=O)Nc2ccc(Cl)c(C(F)(F)F)c2)c1	2	29	18	11*	8	4
CC(=O)N1CCc2cc(S(=O)(=O)NC3CCN(C(=O)OCc4ccccc4)CC3)ccc21	.	.	1	-1	.	.
CN(C)c1ccc(S(=O)(=O)NCC(=O)OCC(=O)Nc2cc(Cl)cc(Cl)c2)cc1[N+](=O)[O-]	2	-5	20	9.9*	42*	23*
Cc1cc(C)c(C)c(S(=O)(=O)N2CCC(C(=O)NCc3cccs3)CC2)c1C	2	9	13	8.8*	4	1
Cc1onc(-c2ccccc2)c1-c1nnc(COC(=O)c2ccc(F)cc2)o1	4	20	14	6	.	.
CC[C@@H](CCCc1ccc(OC)cc1)CCC(=O)N(c1ccccc1)c1ccccc1	.	.	-2	0	.	.
CCOC(=O)C1=C(C)N(CCCCCC(=O)O)C(=O)NC1c1ccccc1OC(=O)c1cccs1 (configuration not stated)	.	.	5	10*	-1	4
O=C(Nc1cccc(Cl)c1)c1cccc(Oc2ccc([N+](=O)[O-])cc2Cl)c1	3	25	16	9.7*	23*	15*
Cc1ccc(C)c(C(=O)OCC(=O)Nc2cccc(S(=O)(=O)N3CCCCC3)c2)c1	2	32	8	12*	32*	19*
COc1cccc(CNc2ccc([N+](=O)[O-])cc2C)c1	-3	28	17	12*	15	12*
CCSC1=C(C#N)C(c2cccs2)C(C(=O)OC)=C(C)N1 (configuration not stated)	-1	12	-10	-8	.	.
COc1cccc(CN(Cc2ccco2)S(=O)(=O)c2ccc(S(=O)(=O)NCc3ccccc3)cc2)c1OC	1	24	39*	14*	43*	24*
CCOC(=O)C1=C(C(=O)OCC)C2N(Cc3ccc(C#N)cc3)c3ccccc3[C@@]23C[C@@H](C(=O)OC)N(S(=O)(=O)c2cccs2)C3=N1 (some centres not stated)	.	.	11	3	.	.
O=C(C[n+]1cn(C(F)F)c2ccccc21)c1ccc(Br)cc1	-5	-2	-1	-5	.	.
N#CCC[C@H]1CC[C@]2(CCCN(Cc3ccc(Br)cc3)C2)O1	.	.	-1	0	.	.
N#CCC(CNc1ncc(C(F)(F)F)cc1Cl)OC(=O)c1ccc(Cl)cc1Cl (configuration not stated)	2	45	10	9.6*	41*	19*
Cc1onc(-c2ccccc2)c1CNC(=O)Nc1ccc(C(F)(F)F)cc1	1	28	18	9.1*	27*	16*
O=C(CN1CCN(Cc2ccccc2)CC1)Nc1cccc(S(=O)(=O)N2CCCCCC2)c1	1	2	14	8.9*	22*	11*
CCCCc1c(-c2ccccc2OC)ncn1Cc1cccc(F)c1F	.	.	0	-3	.	.
SMILES	SENP1 inh	FAS-TE inh	ADAM10 inh	ADAM17 inh	ADAM10 counter	ADAM17 confirm
CCC[C@H]1CN(c2ccc(Br)cc2)C(=O)[C@@H]1CC(=O)Nc1ccc(OC)cc1	1	27	-8	-2	.	.
Nc1[nH]c(C(=O)c2ccccc2)c(-c2ccc3ccccc3c2)c1C(=O)NCCc1ccc(Cl)cc1	.	.	0	-1	.	.
CCN(C)c1nc(C)nc2c1nnn2Cc1ccccc1	.	.	-2	0	.	.
COC(=O)C1=C(C)N(Cc2cccc(C(F)(F)F)c2)C(=NCc2ccc3c(c2)OCO3)NC1c1ccc(Cl)cc1 (configuration not stated)	.	.	2	8	.	.
COC(=O)c1ccc(CCc2cc(O)c(Br)cc2O)cc1	-4	10	0	8.9*	-2	-1
COc1ccc(OC)c(S(=O)(=O)N2CCCCC2C(=O)N2CCN(c3ccccc3F)CC2)c1 (configuration not stated)	.	.	-4	-3	.	.
CCCCNS(=O)(=O)c1ccc(NC(=O)C(Sc2ccccc2)c2ccccc2)cc1 (configuration not stated)	2	31	38*	17*	46*	27*
COC(=O)[C@]12C[C@H](CC(=O)NCc3cccs3)C(=O)N(CCC3=CCCCC3)C1=C[C@H](C(C)C)O[C@@H]2C1CC1	.	.	1	-1	.	.
O=C(c1ccc(CS(=O)Cc2ccccc2Cl)o1)N1CCN(c2ccccn2)CC1 (configuration not stated)	1	0	-1	12*	-5	1
CC(C)c1ccc(/C=N/n2c(-c3ccccc3)n[nH]c2=S)cc1	2	11	19	10*	9	5
Cc1cc(C)c(S(=O)(=O)Nc2ccc(O)cc2)c(C)c1	1	-8	2	-3	.	.
O=C(COC(=O)/C=C/c1ccc(Cl)cc1)NC(=O)NCc1ccccc1	4	-6	-6	9.9*	26*	15*
O=S(=O)(c1ccc(Cl)cc1)N1CCCC1c1nc(-c2ccc(Cl)cc2)no1 (configuration not stated)	0	21	15	9.8*	2	3
CC(=O)O[C@@H]1C=C[C@@H](C#Cc2ccc(C(C)(C)C)cc2)O[C@@H]1COC(=O)Nc1ccccc1	.	.	13	13*	29*	13*
COc1cccc(CNC(=O)[C@H]2CCCN2C(=O)[C@H]2CCCN2C(=O)c2cccc(OC)c2)c1	.	.	-1	-4	.	.
CC(C)C(c1nnnn1Cc1ccco1)N1CCN(c2cccc(Cl)c2)CC1 (configuration not stated)	-2	30	20	14*	12	8
O=C(NC1CCC1)c1ccc(C#Cc2cccc(F)c2)nc1	.	.	-1	-1	.	.
Cc1cc(C)nc(NS(=O)(=O)c2ccc(NC(=O)c3ccccc3[N+](=O)[O-])cc2)n1	0	-1	-4	-3	.	.
C/C(C=NNC(=O)CSc1nnc(-c2ccc(Cl)cc2)n1-c1ccc(C)cc1)=C\c1ccccc1	.	.	5	2	.	.
CCN(CCNC(=O)Nc1ccc(Cl)cc1)c1ccccc1	2	18	16	9.8*	37*	19*
CN(C(=O)COC(=O)c1ccccc1SCC(=O)N1CCCC1)C1CCS(=O)(=O)C1 (configuration not stated)	3	-5	16	9.0*	-12	0
CC(C)CC1C(=O)N(Cc2cn(CCC3OCCCO3)nn2)CCS(=O)(=O)N1Cc1ccc(-c2ccc(Cl)cc2)cc1 (configuration not stated)	0	5	-17	2	.	.
